# Data: ChEMBL document CHEMBL2424614, “A novel p-terphenyl derivative inducing cell-cycle arrest and apoptosis in MDA-MB-435 cells through topoisomerase inhibition” (Eur J Med Chem, 2013)
# Calls of active or inactive are those of the source. The calls are words filed in the database; no cut-off is given here.
# Tests used:
# MDA-MB-435 [1] = test: Cell cycle arrest in human MDA-MB-435 cells assessed as increase in CDC2 expression at 0.25 to 1 uM after 12 to 24 hrs by Western blotting analysis; type: functional, cell-based
# In short: (§1)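 Treated MDA-MB-435 cells lysed in ice-cold Tris-HCl pH 7.4 buffer with Triton, phosphatase and protease inhibitors. Lysates clarified, boiled in SDS loading buffer, run on 8-12% SDS-PAGE and blotted. Membranes blocked in 5% skim milk, probed with primary antibodies, then peroxidase secondaries with ECL detection. β-actin as loading control.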
# MDA-MB-435 [2] = test: Cell cycle arrest in human MDA-MB-435 cells assessed as accumulation at S phase at 1 uM after 24 hrs by propidium iodide staining-based flow cytometry (reference value: 57.11%); type: functional
# MDA-MB-435 [3] = test: Induction of apoptosis in human MDA-MB-435 cells assessed as chromatin condensation at 0.25 to 1 uM by DAPI staining-based fluorscence microscopy; type: functional, cell-based
# In short: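 Treated MDA-MB-435 cells washed in ice-cold PBS, fixed 20 min in 4% paraformaldehyde, stained 30 min at 37 °C with DAPI (50 µg/mL) containing 100 µg/mL RNase A. After PBS washes, examined by fluorescence microscopy (excitation 340 nm, emission 488 nm).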
# MDA-MB-435 [4] = test: Induction of apoptosis in human MDA-MB-435 cells assessed as dead cells at 2 uM after 24 hrs by annexin-V FITC/propidium iodide staining-based flow cytometry (reference value: 0.61 +/- 0.24%); type: functional
# MDA-MB-435 [5] = test: Cell cycle arrest in human MDA-MB-435 cells assessed as accumulation at G1 phase at 0.5 uM after 24 hrs by propidium iodide staining-based flow cytometry (reference value: 28.06%); type: functional
# MDA-MB-435 [6] = test: Cell cycle arrest in human MDA-MB-435 cells assessed as accumulation at G1 phase at 1 uM after 24 hrs by propidium iodide staining-based flow cytometry (reference value: 28.06%); type: functional
# MDA-MB-435 [7] = test: Cell cycle arrest in human MDA-MB-435 cells assessed as accumulation at G2/M phase at 0.25 uM after 24 hrs by propidium iodide staining-based flow cytometry (reference value: 14.05%); type: functional
# MDA-MB-435 [8] = test: Cell cycle arrest in human MDA-MB-435 cells assessed as accumulation at S phase at 0.5 uM after 24 hrs by propidium iodide staining-based flow cytometry (reference value: 57.11%); type: functional
# MDA-MB-435 [9] = test: Cell cycle arrest in human MDA-MB-435 cells assessed as accumulation at sub-G1 phase at 1 uM after 24 hrs by propidium iodide staining-based flow cytometry (reference value: 0.79%); type: functional
# MDA-MB-435 [10] = test: Induction of apoptosis in human MDA-MB-435 cells assessed as increase in cleaved-caspase 3 expression after 12 to 24 hrs by Western blotting analysis; type: functional, cell-based; in short: as §1
compound,measurement,setting,value
Oc1ccc(-c2ccc(-c3ccc(O)c(O)c3)cc2)cc1,Activity,MDA-MB-435 [1],Active
same,Activity,MDA-MB-435 [2],12.58%
same,Activity,MDA-MB-435 [3],Active
same,Activity,MDA-MB-435 [4],1.7%
same,Activity,MDA-MB-435 [5],30.68%
same,Activity,MDA-MB-435 [6],22.42%
same,Activity,MDA-MB-435 [7],16.24%
same,Activity,MDA-MB-435 [8],26.38%
same,Activity,MDA-MB-435 [9],10.5%
same,Activity,MDA-MB-435 [10],Dose-dependent effect
